Source: ChEMBL document CHEMBL4393665 (Eur J Med Chem, 2019)

What was measured:
[1] = target: T1, ATP-dependent translocase ABCB1 (Homo sapiens, UniProt P08183); assay: Inhibition of P-glycoprotein (unknown origin) in MDCK-MDR1 assessed as reduction of ATP consumption pre-incubated for 2 hrs followed by substrate addition shaken for 5 mins by luminescence assay; format: cell-based; conditions: mdck-mdr1, 5 min
[2] = target: T1, ATP-dependent translocase ABCB1; assay: Inhibition of P-glycoprotein-mediated Rhodamine-123 efflux in human K562 cells assessed as Rhodamine-123 accumulation at 1 uM preincubated for 15 mins followed by Rhodamine-123 addition measured after 30 mins by flow cytometry; format: cell-based; conditions: k562, 0.5 h
[3] = target: T1, ATP-dependent translocase ABCB1; assay: Inhibition of P-glycoprotein-mediated Rhodamine-123 efflux in human K562/DOX cells assessed as […] at 1 uM […] by flow cytometry relative to control; format: cell-based; design: scale not given: the % may be the effect or the level left; conditions: 0.5 h
Summary of the method: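 K562/DOX cells were loaded with 5 µM rhodamine-123 for 30 min. They were then washed and held 10 min in rhodamine-free medium, with or without modulator at 1.0 µM. Verapamil at 3.0 µM was the reference. Flow cytometry median fluorescence after efflux was divided by that after uptake and expressed as a percentage. Mean ± SE of three independent experiments.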

[4] = target: T1, ATP-dependent translocase ABCB1; assay: Inhibition of P-gp in human K562/DOX cells assessed as drug level causing 50% increase in nuclear pirarubicin concentration incubated for 30 mins by spectroflurometry; format: cell-based; conditions: read-out: I0.5
Summary of the method: (§1)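 Pirarubicin uptake into nuclei was measured in P-gp-overexpressing, doxorubicin-resistant K562/DOX cells. [I]0.5 is the modulator concentration giving a half-maximal increase (α = 0.5) in nuclear pirarubicin concentration. αmax is the maximum increase obtainable in resistant cells. Mean ± SE of three independent experiments.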

[5] = target: T1, ATP-dependent translocase ABCB1; assay: Inhibition of P-gp in human K562/DOX cells assessed as drug level causing maximum increase in nuclear pirarubicin concentration incubated for 30 mins by spectroflurometry relative to control; format: cell-based; conditions: 0.5 h; summary of the method: as §1
[6] = target: T1, ATP-dependent translocase ABCB1; assay: Inhibition of P-glycoprotein (unknown origin) in MDCK-MDR1 assessed as inhibtion of calcein-AM transport incubated for 30 mins by fluorescence assay; format: cell-based
[7] = target: T2, Broad substrate specificity ATP-binding cassette transporter ABCG2 (Homo sapiens, UniProt Q9UNQ0); assay: Inhibition of BCRP (unknown origin) in MDCK-BCRP assessed as inhibtion of hoechst 33342 transport incubated for 30 mins by fluorescence assay
T2 sequence (Q9UNQ0 whole entry): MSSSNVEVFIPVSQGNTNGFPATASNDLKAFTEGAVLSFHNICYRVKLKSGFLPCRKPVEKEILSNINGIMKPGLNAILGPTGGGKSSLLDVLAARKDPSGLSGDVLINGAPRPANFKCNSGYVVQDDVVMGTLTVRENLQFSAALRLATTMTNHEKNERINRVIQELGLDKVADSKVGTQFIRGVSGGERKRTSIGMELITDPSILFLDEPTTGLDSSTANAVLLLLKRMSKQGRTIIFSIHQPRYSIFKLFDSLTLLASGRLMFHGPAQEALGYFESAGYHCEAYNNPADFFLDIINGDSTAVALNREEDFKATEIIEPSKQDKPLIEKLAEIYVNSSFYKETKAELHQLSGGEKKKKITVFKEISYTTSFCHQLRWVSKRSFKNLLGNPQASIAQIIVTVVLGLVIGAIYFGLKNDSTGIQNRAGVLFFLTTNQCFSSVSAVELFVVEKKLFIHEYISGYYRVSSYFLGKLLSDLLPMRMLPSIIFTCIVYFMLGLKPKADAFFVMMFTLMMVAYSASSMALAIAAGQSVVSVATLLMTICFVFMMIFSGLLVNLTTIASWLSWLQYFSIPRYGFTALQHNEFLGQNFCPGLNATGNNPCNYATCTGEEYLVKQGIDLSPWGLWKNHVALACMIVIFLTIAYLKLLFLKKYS

[8] = Half life in human plasma at 1 uM by LC-MS/MS analysis; format: ADME, cell-free
Summary of the method: (§2)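 Samples were incubated in phosphate buffer or human plasma and analysed by LC-MS/MS in product ion scan mode. Analyte concentration was monitored over incubation time. The slope of ln(concentration) versus time gave the first-order degradation rate constant k, and t1/2 was calculated from k. Ketoprofen ethyl ester served as a reference to confirm that the plasma batch was enzymatically active.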

[9] = Half life in PBS at 1 uM by LC-MS/MS analysis; format: physicochemical; summary of the method: as §2

T1 sequence (P08183 whole entry): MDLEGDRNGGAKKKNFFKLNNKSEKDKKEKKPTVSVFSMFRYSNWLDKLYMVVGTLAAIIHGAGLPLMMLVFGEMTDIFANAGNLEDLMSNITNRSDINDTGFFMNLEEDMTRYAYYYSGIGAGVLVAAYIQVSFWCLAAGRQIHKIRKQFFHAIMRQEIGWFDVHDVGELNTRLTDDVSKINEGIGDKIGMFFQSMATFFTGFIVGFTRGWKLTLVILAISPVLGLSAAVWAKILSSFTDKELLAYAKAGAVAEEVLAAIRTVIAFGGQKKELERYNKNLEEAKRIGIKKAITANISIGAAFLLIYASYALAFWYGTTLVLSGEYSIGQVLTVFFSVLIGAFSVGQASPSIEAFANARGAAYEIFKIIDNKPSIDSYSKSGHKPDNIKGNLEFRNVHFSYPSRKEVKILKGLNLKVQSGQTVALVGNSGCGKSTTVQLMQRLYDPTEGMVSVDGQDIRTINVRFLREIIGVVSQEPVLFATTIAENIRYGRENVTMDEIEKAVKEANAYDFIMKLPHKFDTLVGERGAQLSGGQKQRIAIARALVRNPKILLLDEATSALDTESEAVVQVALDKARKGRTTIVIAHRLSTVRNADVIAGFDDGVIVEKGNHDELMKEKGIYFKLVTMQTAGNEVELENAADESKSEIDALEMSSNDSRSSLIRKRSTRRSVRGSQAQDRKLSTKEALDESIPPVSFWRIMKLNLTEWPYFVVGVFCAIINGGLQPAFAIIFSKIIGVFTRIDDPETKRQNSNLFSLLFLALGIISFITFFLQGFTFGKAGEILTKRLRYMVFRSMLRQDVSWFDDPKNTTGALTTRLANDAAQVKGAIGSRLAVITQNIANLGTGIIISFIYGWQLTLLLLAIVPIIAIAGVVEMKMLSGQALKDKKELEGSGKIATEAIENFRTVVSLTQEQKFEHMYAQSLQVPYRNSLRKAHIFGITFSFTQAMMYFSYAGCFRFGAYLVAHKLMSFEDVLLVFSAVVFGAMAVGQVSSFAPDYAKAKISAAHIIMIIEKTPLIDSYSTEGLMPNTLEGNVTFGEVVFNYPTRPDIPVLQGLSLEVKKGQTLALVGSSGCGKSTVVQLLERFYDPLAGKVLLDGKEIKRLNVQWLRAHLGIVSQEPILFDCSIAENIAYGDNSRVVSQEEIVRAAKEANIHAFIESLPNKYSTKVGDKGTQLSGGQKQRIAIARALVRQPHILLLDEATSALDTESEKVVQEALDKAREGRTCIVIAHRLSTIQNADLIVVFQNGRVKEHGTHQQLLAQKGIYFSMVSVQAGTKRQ

inhibition (INH) [1]	inhibition (INH) [2]	Activity [3] [%]	IC50 [4] [nM]	Alpha max [5]	EC50 [6] [nM]	EC50 [7] [µM]	half-life at 1 µM [8] [min]	half-life at 1 µM [9] [min]	Structure (SMILES)
Not Active	Not Active	92.8	20	0.94	520	3.8	> 240	> 240	COc1cc(/C=C/C(=O)OCCCCCCN(C)CCCCOC(=O)c2c3ccccc3cc3ccccc23)cc(OC)c1OC
Not Active	Not Active	58.4	60	0.99	210	8.1	> 240	> 240	COc1cc(/C=C/C(=O)OCCCCCCCN(C)CCCOC(=O)c2cc(OC)c(OC)c(OC)c2)cc(OC)c1OC
